Experimental findings from ChEMBL document CHEMBL1154971, “Synthesis and evaluation of opioid receptor-binding affinity of elaeocarpenine and its analogs” (Bioorg Med Chem Lett, 2010) are described below.

One experiment concerns the target Mu-type opioid receptor (Homo sapiens, UniProt P35372). The experiment is described as follows: Displacement of [3H]DAMGO from human mu opioid receptor expressed in HEK293 cells. It counts as cell-based. A digest of the protocol:
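Radioligand competition binding against [³H]DAMGO on human μ-opioid receptor in transfected HEK-293 cells; affinity derived from displacement of the tritiated ligand.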
A general note: Displacement assays read how much labelled ligand stays bound in the presence of the test substance.

Experiment [1] has as its target Kappa-type opioid receptor (Rattus norvegicus, UniProt P34975). The experiment is described as follows: Displacement of [3H]U69593 from rat kappa opioid receptor expressed in CHO cells.
For experiment [2], the target named is Delta-type opioid receptor (Homo sapiens, UniProt P41143). In words: Displacement of [3H]DADLE from human delta opioid receptor expressed in CHO cells.
Sequence of Delta-type opioid receptor (P41143 whole entry): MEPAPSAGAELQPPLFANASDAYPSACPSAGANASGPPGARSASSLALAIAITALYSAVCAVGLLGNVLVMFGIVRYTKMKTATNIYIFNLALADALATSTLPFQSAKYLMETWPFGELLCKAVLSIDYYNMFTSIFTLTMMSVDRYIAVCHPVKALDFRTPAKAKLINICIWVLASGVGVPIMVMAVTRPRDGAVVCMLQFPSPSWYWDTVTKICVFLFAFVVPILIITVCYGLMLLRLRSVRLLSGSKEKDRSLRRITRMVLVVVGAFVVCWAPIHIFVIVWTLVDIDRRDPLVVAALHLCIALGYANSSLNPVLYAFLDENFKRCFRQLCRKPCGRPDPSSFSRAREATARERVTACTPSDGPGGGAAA

Sequence of Mu-type opioid receptor (P35372 whole entry): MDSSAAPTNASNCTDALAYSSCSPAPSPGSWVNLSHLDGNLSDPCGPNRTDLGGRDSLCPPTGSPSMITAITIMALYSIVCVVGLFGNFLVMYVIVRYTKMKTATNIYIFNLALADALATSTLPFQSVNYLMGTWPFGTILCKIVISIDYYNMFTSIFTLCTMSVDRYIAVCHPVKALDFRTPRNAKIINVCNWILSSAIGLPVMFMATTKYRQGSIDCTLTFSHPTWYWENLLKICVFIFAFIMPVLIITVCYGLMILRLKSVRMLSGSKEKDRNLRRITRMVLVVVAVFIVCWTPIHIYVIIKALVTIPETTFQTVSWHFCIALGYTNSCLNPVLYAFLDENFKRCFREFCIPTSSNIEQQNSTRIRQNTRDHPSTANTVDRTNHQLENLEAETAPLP
Sequence of Kappa-type opioid receptor (P34975 whole entry): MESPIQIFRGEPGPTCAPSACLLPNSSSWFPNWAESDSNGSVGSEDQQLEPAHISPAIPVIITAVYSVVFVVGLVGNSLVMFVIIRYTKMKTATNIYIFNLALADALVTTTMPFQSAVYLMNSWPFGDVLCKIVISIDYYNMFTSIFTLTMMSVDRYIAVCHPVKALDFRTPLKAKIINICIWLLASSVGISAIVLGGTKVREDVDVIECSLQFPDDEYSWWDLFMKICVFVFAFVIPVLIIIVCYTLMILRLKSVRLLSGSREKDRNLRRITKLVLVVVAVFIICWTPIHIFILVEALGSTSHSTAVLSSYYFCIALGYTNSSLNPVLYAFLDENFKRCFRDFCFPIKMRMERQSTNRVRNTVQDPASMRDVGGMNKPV

One may read the Ki as a measure of affinity in units of concentration, obtained from inhibition or displacement. Turning to `Cc1cccc(O)c1C(=O)C1=CCCN2CCC[C@@H]12`, the inhibition constant Ki turned out to be 45 µM at Mu-type opioid receptor, 24 µM in experiment [1] and 94 µM in experiment [2].

In the case of `COc1cccc(C)c1C(=O)C1=CCCN2CCC[C@@H]12`, the Ki on Mu-type opioid receptor was > 200 µM; in experiment [1], 20 µM; in experiment [2], > 200 µM.

With `O=C(C1=CCCN2CCC[C@@H]12)c1ccccc1O`, the inhibition constant (Ki) on Mu-type opioid receptor is 49 µM; in experiment [1] it was 83 µM; in experiment [2], > 200 µM.

In the case of `Cc1cccc(O)c1C(=O)C1=CCCCN2CCC[C@@H]12`, the results for the Ki (at Mu-type opioid receptor; in experiment [2]) were 13 µM and > 200 µM, respectively.

In the case of `Cc1cccc(O)c1C(=O)C1=CCN2CCC[C@@H]12`, the Ki on Mu-type opioid receptor was 3.2 µM; in experiment [1], 35 µM; in experiment [2], > 200 µM.

With `Cc1cccc(O)c1C(=O)C1=CCCN2CCC[C@H]12` [ELAEOCARPENINE], the figures for the Ki (on Mu-type opioid receptor; in experiment [1]; in experiment [2]) were 18 µM, 12 µM and 14 µM, respectively.
